Values after ≈ are worked out from the molar mass of the structure shown. Active and inactive are the calls of the source.
Experiments:
[1] = Protection against cisplatin-induced cell death in neonatal mouse HEI-OC1 cells assessed as reduction in caspase-3/7 activity; type: functional
[2] = target: CDK2/Cyclin A2 (Homo sapiens, UniProt P24941); experiment: Inhibition of C-terminal His6-tagged human full length CDK2/N-terminal GST-tagged human full length Cyclin A using histone H1 and [gamma-32P]-ATP incubated for 30 mins by phosphorimage based assay; type: protein-complex assay
[3] = tested on: Spiral organ of cochlea; experiment: Protection against cisplatin-induced toxicity in P3 mouse cochlear explants assessed as increase in outer hair cell count at 150 nM incubated for 24 hrs by phalloidin staining based confocal microscopy; type: functional, tissue-based
How it was run: (§1)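 P3 FVB mouse cochleae were cultured on filters in DMEM with 1% FBS and 50 μg/mL ampicillin, 37 °C, 5% CO2, for 1 d. They were pretreated with compound 1 h, then given cisplatin 150 μM plus compound for 1 d. Fixed in 4% PFA, phalloidin-stained, confocal imaged. OHCs counted per 160 μm; medium-only = full protection, cisplatin-only = none.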

[4] = tested on: Mus musculus; experiment: Toxicity in adult FVB mouse at 2 to 50 uM dosed to each left ear by transtympanic injection after 15 days; type: organism-based; conditions: in vivo, other, 360 h
How it was run: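 Adult FVB mice, blinded and randomized, received transtympanic left-ear 2, 10 or 50 μM compound or vehicle (PBS + 0.5% DMSO, 5 μL). Dosing was a single injection, or two injections 24 h apart in one series. Three to four mice per group. ABRs were recorded at 8, 16, 32 kHz after 15 days.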

[5] = tested on: Mus musculus; experiment: (§2) Protection against cisplatin-induced ototoxicity in adult FVB mouse assessed as reduction in auditory brainstem response threshold elevation by measuring ABR threshold shits at 16 kHz dosed at 50 uM administered to each left ear by transtympanic injection dosed 1 hr before cisplatin injection and measured after 15 days; type: functional
How it was run: (§3)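 P30 FVB mice under isoflurane got a single 5 μL transtympanic injection (50 μM in saline with 0.5% DMSO, or vehicle) into the left ear. Cisplatin was given i.p. 1 h later. Closed-field left-ear ABR thresholds were taken before treatment and at day 15. Shift is post minus pre. Mice losing <10% bodyweight were excluded. Mean ± SEM, paired 2-tailed t-test.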

[6] = tested on: Mus musculus; experiment: Protection against cisplatin-induced ototoxicity in adult FVB mouse assessed as reduction in outer hair cell loss in middle basal turn at 32 kHz dosed at 50 uM administered to each left ear by transtympanic injection dosed 1 hr before cisplatin injection and measured after 15 days; type: functional, organism-based
How it was run: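 After day-15 ABR, cochleae were harvested from transtympanically dosed, cisplatin-treated adult FVB mice. Organ of Corti was stained with phalloidin, anti-parvalbumin and DAPI. OHCs were counted per 160 μm in the 32-kHz (middle basal turn) region. Mean ± SEM, paired 2-tailed t-test.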

[7] = target: Glycogen synthase kinase-3 alpha (Homo sapiens) (UniProt P49840); experiment: Inhibition of human full length GSK3alpha expressed in bacterial expression system at 1 uM
Sequence of Glycogen synthase kinase-3 alpha (Homo sapiens) (P49840 2-483 limits assumed): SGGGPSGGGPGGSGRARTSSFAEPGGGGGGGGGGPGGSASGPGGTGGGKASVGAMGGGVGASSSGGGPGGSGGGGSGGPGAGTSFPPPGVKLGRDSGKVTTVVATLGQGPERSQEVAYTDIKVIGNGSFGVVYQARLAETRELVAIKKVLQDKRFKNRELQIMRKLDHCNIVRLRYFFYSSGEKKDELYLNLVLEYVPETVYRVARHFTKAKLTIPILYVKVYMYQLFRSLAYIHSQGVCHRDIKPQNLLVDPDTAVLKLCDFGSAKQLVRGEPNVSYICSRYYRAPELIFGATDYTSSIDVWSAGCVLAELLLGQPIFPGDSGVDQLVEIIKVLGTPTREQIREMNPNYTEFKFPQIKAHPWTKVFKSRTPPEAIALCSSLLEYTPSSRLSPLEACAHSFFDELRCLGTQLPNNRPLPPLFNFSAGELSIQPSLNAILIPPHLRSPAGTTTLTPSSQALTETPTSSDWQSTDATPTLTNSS
How it was run: (§4)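 Competition binding screen at 1 μM over a 468-kinase panel. Kinases were T7-phage-tagged (grown in E. coli BL21-derived host) or produced in HEK-293 cells with DNA tags. They bound to immobilized biotinylated ligand beads with compound for 1 h at room temperature in SeaBlock/PBS/Tween/DTT buffer. Eluted kinase was quantified by qPCR.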

[8] = target: Glycogen synthase kinase-3 beta (Homo sapiens) (UniProt P49841); experiment: Inhibition of human full length GSK3beta expressed in mammalian expression system at 1 uM; how it was run: as §4
Sequence of Glycogen synthase kinase-3 beta (Homo sapiens) (P49841 whole entry, looked up): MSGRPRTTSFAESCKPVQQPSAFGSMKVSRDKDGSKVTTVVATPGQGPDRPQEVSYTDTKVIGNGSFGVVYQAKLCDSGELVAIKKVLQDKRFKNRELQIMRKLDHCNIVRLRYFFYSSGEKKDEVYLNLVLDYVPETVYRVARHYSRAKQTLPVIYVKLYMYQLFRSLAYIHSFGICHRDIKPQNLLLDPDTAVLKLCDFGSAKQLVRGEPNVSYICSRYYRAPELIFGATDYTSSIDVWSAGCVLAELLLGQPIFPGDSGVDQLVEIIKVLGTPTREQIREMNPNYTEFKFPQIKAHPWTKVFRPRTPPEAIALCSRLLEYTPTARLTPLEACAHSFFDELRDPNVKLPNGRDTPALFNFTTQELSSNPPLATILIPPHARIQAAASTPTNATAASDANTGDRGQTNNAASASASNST

[9] = target: Cyclin-dependent kinase 7 (Homo sapiens) (UniProt P50613); experiment: Inhibition of human full length CDK7 expressed in mammalian expression system at 1 uM; how it was run: as §4
Sequence of Cyclin-dependent kinase 7 (Homo sapiens) (P50613 whole entry): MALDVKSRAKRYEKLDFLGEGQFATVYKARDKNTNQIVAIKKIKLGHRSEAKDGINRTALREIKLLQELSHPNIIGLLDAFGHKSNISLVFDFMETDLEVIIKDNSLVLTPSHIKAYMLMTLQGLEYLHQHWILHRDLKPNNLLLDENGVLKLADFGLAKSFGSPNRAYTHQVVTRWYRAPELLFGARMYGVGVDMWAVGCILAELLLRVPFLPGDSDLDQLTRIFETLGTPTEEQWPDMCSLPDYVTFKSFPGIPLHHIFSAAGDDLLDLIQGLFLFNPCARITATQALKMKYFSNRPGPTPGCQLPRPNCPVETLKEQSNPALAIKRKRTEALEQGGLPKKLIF

[10] = tested on: Mus musculus; experiment: as §2, with “32” for “16”; type: functional; how it was run: as §3
[11] = tested on: Mus musculus; experiment: Protection against cisplatin-induced ototoxicity in adult FVB mouse assessed as hearing thresholds at 32 kHz dosed at 50 uM administered to each left ear by transtympanic injection dosed 1 hr before cisplatin injection and measured after 15 days; type: functional, organism-based
How it was run: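 P30 FVB mice under isoflurane received 5 μL compound in PBS + 0.5% DMSO into the left ear by transtympanic 33-gauge cannula; vehicle controls matched. Cisplatin i.p. 1 h later; one regimen added a second injection 24 h after cisplatin. Left-ear closed-field ABR thresholds at 8, 16, 32 kHz were taken before treatment and at day 15. Threshold shift is reported as mean ± SEM, paired 2-tailed t-test. Mice losing <10% bodyweight were excluded.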

[12] = Solubility of the compound in citrate phosphate buffered saline incubated for 18 hrs by UV spectroscopy; type: physicochemical; conditions: buffer
How it was run: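 A 10 mM DMSO stock was diluted into buffer and held 18 h at room temperature. It was then filtered and mixed 1:1 with 1-propanol. UV spectrum (250–500 nm) AUC was compared with a reference of stock in 1-propanol/isotonic citrate PBS. Triplicate.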

[13] = tested on: Spiral organ of cochlea; experiment: Protection against cisplatin-induced toxicity in P3 mouse cochlear explants assessed as increase in outer hair cell count incubated for 24 hrs by phalloidin staining based confocal microscopy; type: functional, tissue-based
[14] = tested on: Spiral organ of cochlea; experiment: Protection against cisplatin-induced toxicity in P3 mouse cochlear explants assessed as increase in outer hair cell count at 100 to 500 nM incubated for 24 hrs by phalloidin staining based confocal microscopy; type: functional, tissue-based; how it was run: as §1
[15] = Mus musculus, HEI-OC1, read-out: EC50

Row | Compound | EC50 [1] | EC50 [1, 15] [µM] | further results
1 | NS(=O)(=O)c1ccc(CCNc2nccc(-c3ccccn3)n2)cc1 | Not Active | – | –
2 | CCn1cc(NC(=O)c2ccc(COCC(F)(F)F)cc2)c(C(=O)NCC(C)C)n1 | – | 6.75 | IC50 [2]: > 10 µM
3 | O=C(NCC1CC1)c1n[nH]cc1NC(=O)c1c(F)cccc1F | – | 0.044 | Activity [3]: inactive
4 | CCn1cc(NC(=O)c2ccc(Cl)cc2Cl)c(C(=O)Nc2ccccc2)n1 | – | 31.1 | IC50 [2]: > 10 µM
5 | O=C(Nc1c[nH]nc1C(=O)Nc1ccc(F)cc1)c1ccccc1 | – | > 33.2 | –
6 | N[C@H]1CC[C@H](NC(=O)c2n[nH]cc2NC(=O)c2c(F)cccc2F)CC1 | – | > 33.5 | –
7 | CCC(Nc1nccc(-c2ccccn2)n1)c1ccc(S(C)(=O)=O)cc1 (configuration not stated) | Not Active | – | –
8 | CN[C@@H]1CCN(C(=O)c2ccc(Nc3ncc(F)c(-c4cnc(C)n4C(C)C)n3)cc2)C1 | Not Active | – | –
9 | O=C(N[C@H]1CC[C@H](O)CC1)c1n[nH]cc1NC(=O)c1c(F)cccc1F | – | – | Activity [3]: Active; Activity [4]: Non-Toxic; Activity [5]: 10 dB; Activity [6]: inactive; inhibition [7]: Active; inhibition [8]: Active; inhibition [9]: Active
10 | Cc1[nH]nc(C(N)=O)c1NC(=O)c1cc(F)cc(Br)c1 | Not Active | – | –
11 | O=C(NC1CCCCC1)c1n[nH]cc1NC(=O)c1c(F)cccc1F | – | > 27.3 | –
12 | Cn1ncc(NC(=O)c2ccccc2Cl)c1C(=O)N1CCCCC1 | Not Active | – | –
13 | CCCNC(=O)c1c(NC(=O)c2ccc(Cl)cc2Cl)cnn1C | Not Active | – | –
14 | O=C(NC1CCN(C(=O)c2c(Cl)cccc2Cl)CC1)c1n[nH]cc1NC(=O)c1c(Cl)cccc1Cl | – | 0.459 | IC50 [2]: 0.76 µM; Activity [3]: inactive
15 | Cn1cc(NC(=O)c2c(Cl)cccc2Cl)c(C(=O)NC2CCN(C(=O)c3c(Cl)cccc3Cl)CC2)n1 | – | > 49.4 | IC50 [2]: > 10 µM
16 | CN(Cc1nccn1Cc1ccccc1)c1nccc(-c2ccccn2)n1 | Not Active | – | –
17 | CCn1cc(NC(=O)c2ccc(Cn3cc(Cl)cn3)cc2)c(C(=O)NC2CCCC2)n1 | – | 5.04 | IC50 [2]: > 10 µM
18 | O=C(Cc1ccccc1)Nc1c[nH]nc1C(=O)Nc1ccc(F)cc1 | – | > 32.7 | –
19 | O=C(NC1CCNCC1)c1n[nH]cc1NC(=O)c1c(F)cc(F)cc1F | – | > 30.9 | –
20 | NS(=O)(=O)c1ccc(CNc2nccc(-c3ccccn3)n2)cc1 | Not Active | – | –
21 | CCn1cc(NC(=O)c2c(F)cccc2F)c(C(=O)NCC(C)C)n1 | Not Active | – | –
22 | Cc1[nH]nc(C(N)=O)c1NC(=O)C(C)NC(=O)c1ccc(Cl)cc1 (configuration not stated) | Not Active | – | –
23 | O=C(Nc1ccc(F)cc1)c1n[nH]cc1NC(=O)C1CCCCC1 | – | > 32.2 | –
24 | Cc1ncc(-c2ccnc(Nc3ccc(S(C)(=O)=O)cc3)n2)n1C(C)C [AZD-5438] | – | – | Activity [4]: Non-Toxic; Activity [10]: 14 dB; Activity [6]: Active; Activity [11]: Active; inhibition [7]: Active; inhibition [8]: Active; inhibition [9]: Active; solubility [12]: 68.8 µM (≈ 25.6 µg/mL)
25 | Cc1[nH]nc(C(N)=O)c1NC(=O)c1ccc(OCC2CC2)cc1 | Not Active | – | –
26 | CNC(=O)c1nn(C)cc1NC(=O)c1ccccc1Cl | Not Active | – | –

Row | Compound | EC50 [1] | EC50 [1, 15] [µM] | further results
27 | Cc1ccc(-c2ccnc(NCC(C)n3nc(C)cc3C)n2)c(C)n1 (configuration not stated) | Not Active | – | –
28 | Cc1ccc(C(=O)Nc2c(C(=O)N(C)C)nn(C)c2C)cc1 | Not Active | – | –
29 | CCn1ccnc1CN(C)c1nccc(-c2ccc(C)nc2C)n1 | Not Active | – | –
30 | COc1ccc2c(c1)/C(=C/c1cnc[nH]1)C(=O)N2 [SU-9516] | – | 1.59 | EC50 [13]: 6 µM
31 | CC(C)CNC(=O)c1c(NC(=O)c2ccc(COCC(F)(F)C(F)F)cc2)cnn1C | Not Active | – | –
32 | CCn1cc(NC(=O)c2ccccc2Cl)c(C(=O)NCC(C)C)n1 | Not Active | – | –
33 | CCCNC(=O)c1c(NC(=O)c2cc(S(=O)(=O)N(C)C)c(Cl)cc2Cl)cnn1C | Not Active | – | –
34 | COc1cccc(F)c1C(=O)Nc1c[nH]nc1C(=O)NC1CCNCC1 | – | > 37.2 | –
35 | CCCNC(=O)c1c(NC(=O)c2cc(S(=O)(=O)N3CCCC3)c(Cl)cc2Cl)cnn1C | Not Active | – | –
36 | O=C(Nc1ccc(F)cc1)c1n[nH]cc1NC(=O)c1c(F)cccc1F | – | – | Activity [3]: inactive
37 | Cn1ncc(NC(=O)c2n[nH]cc2Cl)c1C(=O)N1CCCCC1 | Not Active | – | –
38 | Cn1ncc(NC(=O)c2ccc(Cl)cc2Cl)c1C(=O)NCc1ccco1 | Not Active | – | –
39 | N#Cc1ccc2c(c1)/C(=C1/C=CC(CN3CCOCC3)=CN1)C(=O)N2 | – | 3.63 | EC50 [13]: 15 µM
40 | O=C1Cc2c([nH]c3ccc(Br)cc23)-c2ccccc2N1 [KENPAULLONE] | – | 0.349 | EC50 [13]: 0.15 µM; inhibition [7]: Active; inhibition [8]: Active; inhibition [9]: Active
41 | O=C(N[C@H]1CCCNC1)c1n[nH]cc1NC(=O)c1c(F)cccc1F | – | > 37.9 | –
42 | NS(=O)(=O)c1ccc(N/N=C2\C(=O)Nc3ccc(Br)cc32)cc1 | – | 0.127 | EC50 [13]: 1 µM
43 | Cc1nc(-c2ccnc(N)n2)cn1Cc1c(Cl)cccc1Cl | Not Active | – | –
44 | Cc1cc(Br)ccc1C(=O)Nc1c(C(N)=O)n[nH]c1C | Not Active | – | –
45 | CCCNC(=O)c1c(NC(=O)c2ccccc2Cl)cnn1C | Not Active | – | –
46 | O=C(NC1CCNCC1)c1n[nH]cc1NC(=O)c1c(F)cccc1F | – | 22.5 | –
47 | O=C(NC1CCNCC1)c1n[nH]cc1NC(=O)c1c(Cl)cccc1Cl | – | – | Activity [14]: inactive; inhibition [7]: Active; inhibition [8]: Active; inhibition [9]: Active
48 | c1ccc(Nc2nccc(-c3ccccn3)n2)cc1 | Not Active | – | –
49 | CC[C@H](CO)Nc1nc(NCc2ccccc2O)c2ncn(C(C)C)c2n1 [OLOMOUCINE II] | – | 0.595 | EC50 [13]: 3 µM
50 | Cc1[nH]nc(C(N)=O)c1NC(=O)c1cc(F)c(F)c(F)c1 | Not Active | – | –
51 | Cn1cc(NC(=O)c2ccc(Cl)cc2Cl)c(C(=O)NCCc2ccco2)n1 | Not Active | – | –
